Assay results taken from PubChem BioAssay.
The source made the active and inactive calls.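 Rule for the calls: active = a full or partial loss of lipid-probe fluorescence in the fish gall bladder, intestine or both, judged by eye; inactive = no fluorescence loss, or compound toxic to the fish.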

Assay: inhibitors of larval lipid processing in zebrafish, primary screen, whole organism, PED6 fluorescence, gall bladder and intestine (AID 686);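 note: larvae 5 to 7 days old with five fish per well; signal comes from phospholipase A2 cleavage of quenched PED6 carried via bile; overnight exposure to compound and PED6 before scoring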
Conditions: Zebrafish larvae PED6 lipid processing, fluorescence scoring; screened at 20 µM (by protocol)
How it was run: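 Test system – live zebrafish larvae aged 5-7 days, whole organism · Buffer or medium – E3 fish medium · Reagent – quenched phospholipase substrate PED6, 100 nM final, ingested by larvae · Doses – 20 µM single dose · Incubation – overnight compound and PED6 incubation · Technique – visual fluorescence microscopy scoring of gall bladder, gut · Read-out basis – visual per-well fluorescence inhibition score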
In the case of `COC(=O)C(NC(C)=O)(Nc1ccccn1)C(F)(F)F` (stereo not drawn), the outcome is reported as “inactive”.
For `CCOC(=O)c1ccc2nc(NC(NC(C)=O)(C(=O)OC)C(F)(F)F)sc2c1` (stereo not drawn), the outcome was “inactive”.
In the case of `Cc1nc2sc(C#N)c(N)c2c2c1CCCC2`, the outcome is reported as “inactive”.
For `COCc1cc(=O)[nH]c(Nc2nc3ccccc3o2)n1`, the outcome was “inactive”.
For `Cc1c(O)c(CN2CCCCC2)cc2c3c(c(=O)oc12)CCC3`, the outcome was “inactive”.
In the case of `O=C(C1CC1(c1ccccc1)c1ccccc1)N1CCOCC1` (stereo not drawn), the outcome is reported as “inactive”.
In the case of `Cn1c(=O)[nH]c(=O)c2c1nc(N(CCO)Cc1ccccc1)n2Cc1ccccc1Cl`, the outcome is reported as “inactive”.
In the case of `CC1(C)CNC(=O)c2sc(N3CCOCC3)nc2C1`, the outcome is reported as “inactive”.
In the case of `CCOC(=O)CNC(=O)Nc1ccccc1C(=O)OC`, the outcome is reported as “inactive”.
With `CC(=O)C1=C(O)C(=O)N(c2ccc(C(=O)O)cc2)C1c1ccccc1` (stereo not drawn) the outcome was “inactive”.
With `Cn1c(=O)n(Cc2ccccc2)c(=O)c2c1nc(NCC1CCCO1)n2Cc1ccccc1` (stereo not drawn) the outcome was “inactive”.
With `c1ccc(CN2CCN(c3ncnc4c3[nH]c3ccccc34)CC2)cc1` the outcome was “active; weak signal in intestine only”.
For `Cc1nnc2n(-c3ccccc3)c(=O)c3c4c(sc3n12)CCCC4`, the outcome was “inactive”.
For `COc1ccc2c(c1)n([O-])c1c([n+]2=O)CCC1`, the outcome was “inactive”.
With `Cc1cc2c(c(=O)o1)C(Cc1ccccc1)C(C#N)=C(N)O2` (stereo not drawn) the outcome was “inactive”.
In the case of `c1ccc2c(c1)[nH]c1c(N3CCC4(CC3)OCCO4)ncnc12`, the outcome is reported as “inactive”.
With `CCOC(=O)c1ccc(N=Cc2nc(-c3ccccc3)oc2OC(C)=O)cc1` the outcome was “inactive; toxic”.
With `CCN1CCc2c(C#N)c(N3CCCCC3)nc(NCc3ccccc3)c2C1` the outcome was “inactive”.
